T cruzi growth-1 – inhibitors of T. cruzi proliferation. 77,000 tested, 5.9% active. inhibition, % at 8.34 µM. AID 624255. T. cruzi beta-gal in NIH3T3, GalScreen luminescence, 90 h;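 active = mean inhibition above about 93%, with at least 55% of replicates each passing it, limit read from the data, passing the limit was not always enough; inconclusive = only one of those two conditions holds; inactive = neither condition holds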
GASC1 inh – KDM4C (human) demethylase inhibition; inhibition, % at 12.5 µM; GST-KDM4C 2-372, H3K9me3 peptide, LANCE TR-FRET; Q9H3R0; 96,000 tested, 0.15% active;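 active = mean replicate inhibition above about 25%, with at least 55% of replicates also reaching it, limit read from the data, passing the limit was not always enough; inconclusive = only one of those two conditions met; inactive = neither condition met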
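Material: GST-tagged GASC-1 (JMJD2C) catalytic fragment, aa 2-372. Input: enzyme final amount 10 nM. Medium: HEPES buffer, pH 7.5, plus ascorbate. Reagent: H3K9me3 peptide substrate, Fe(II), 2-oxoglutarate. Doses: single dose. Times: reaction 30 min RT, detection step 1 h RT. Measured by: LANCE TR-FRET. Evaluation: Fall in 671/618 emission ratio as inhibition.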
Pf Dd2 growth – blocks growth of Plasmodium falciparum Dd2 parasites; P. falciparum Dd2 growth, SYBR Green, 72 h; stronger effect = lower value; activity change, % at 10 µM; 94,000 tested, 2.3% active; in the data active = activity change below about -80%; inconclusive = no clear call, values can overlap the other calls
IDH1 mut inh – inhibitors of human IDH1 R132H; O75874; IDH1 R132H reductase, diaphorase/resazurin fluorescence, 60 min; inhibition, % at 10 µM; 70,000 tested, 0.18% active; in the data active = inhibition above about 34%; inconclusive = no clear call, values can overlap the other calls; inactive = below about 11%
Target sequence (O75874 whole entry R132H): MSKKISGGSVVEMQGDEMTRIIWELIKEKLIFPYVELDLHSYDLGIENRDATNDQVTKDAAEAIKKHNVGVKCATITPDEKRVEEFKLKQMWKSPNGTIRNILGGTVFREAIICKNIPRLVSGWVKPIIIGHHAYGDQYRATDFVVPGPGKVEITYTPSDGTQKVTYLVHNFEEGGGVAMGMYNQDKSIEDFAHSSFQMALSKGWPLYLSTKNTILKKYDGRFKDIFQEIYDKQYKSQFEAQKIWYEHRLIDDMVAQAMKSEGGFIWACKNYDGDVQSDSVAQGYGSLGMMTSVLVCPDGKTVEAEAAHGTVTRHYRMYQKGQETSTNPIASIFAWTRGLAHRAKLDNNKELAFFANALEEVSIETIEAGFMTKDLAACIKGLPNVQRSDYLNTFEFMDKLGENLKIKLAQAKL
T cruzi growth-2 – blocks T. cruzi growth in NIH3T3 host cells | 5,600 tested, 72% active | shares compounds with T cruzi growth-1 | T. cruzi beta-gal in NIH3T3, GalScreen luminescence, 90 h | inhibition, % at 8.35 µM | AID 651739;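 active = mean replicate inhibition above about 95% and at least 55% of replicates individually reaching it, limit read from the data; inconclusive = only one of the two criteria is met; inactive = neither criterion is met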
T cruzi growth-3 – inhibitors of T. cruzi proliferation. shares compounds with T cruzi growth-1. T. cruzi beta-gal in NIH3T3, GalScreen luminescence, 90 h. inhibition, % at 2.09 µM. 5,600 tested, 21% active;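 active = mean inhibition above about 95%, with at least 55% of replicates also reaching it, limit read from the data; inconclusive = meets just one of the two conditions; inactive = meets neither condition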
NIH3T3 tox – kills mouse NIH/3T3 fibroblasts | shares compounds with T cruzi growth-1 | NIH/3T3 viability, CellTiter-Glo ATP luminescence, 90 h | cytotoxicity (signal decrease), % at 8.35 µM | 5,600 tested, 14% active;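 active = mean signal decrease across replicates above about 35% based on untreated-well scatter, with enough replicates individually passing, limit read from the data; inconclusive = no rule stated though some were filed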
3T3 cytotox 2 – kills mouse NIH/3T3 fibroblasts; NIH/3T3 viability, CellTiter-Glo ATP luminescence, 90 h; inhibition, % at 24.9 µM; AID 651744; shares compounds with T cruzi growth-1; 5,600 tested, 56% active;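 active = mean loss of cell viability signal at or above a set limit, and enough replicates individually reaching it; inconclusive = meets only the mean limit or only the replicate share; inactive = meets neither condition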
A number is an active result; i = inactive; ? = inconclusive; nt = no result shown; + = active, no number. Most compounds without a hit are left out; they make up all but 5.8% or so of the library.

SMILES	T cruzi growth-1	GASC1 inh	Pf Dd2 growth	IDH1 mut inh	T cruzi growth-2	T cruzi growth-3	NIH3T3 tox	3T3 cytotox 2
C[C@H]1CN([C@@H](C)CO)C(=O)c2cccc(NS(C)(=O)=O)c2O[C@@H]1CN(C)S(=O)(=O)c1cccs1	?	i	i	i	i	i	i	48
Cn1cnc(S(=O)(=O)N2CCCCN3[C@@H](CO)[C@H](c4ccc(-c5ccccc5)cc4)[C@@H]3C2)c1	100	i	i	nt	i	i	i	33
COc1ccc(S(=O)(=O)N2C[C@@H](O)COC[C@H]3O[C@H](CC(=O)NCc4ccc(Cl)c(Cl)c4)CC[C@@H]32)cc1	129	i	i	nt	i	i	i	43
CN1C(=O)c2cc(NC(=O)c3cccc(Cl)c3)ccc2OC[C@@H]2O[C@@H](CC(=O)NC3CCCCC3)CC[C@H]21	96	i	i	nt	?	i	i	?
Cc1cccc(-c2ccc([C@@H]3[C@@H](CO)N4CCCCN(S(=O)(=O)c5cn(C)cn5)C[C@H]34)cc2)c1	102	i	i	nt	i	i	i	i
N#C[C@@H]1N[C@@H](CO)[C@@H]1c1ccc(C#Cc2ccc(F)cc2)cc1	103.1	i	i	nt	104.9	i	i	i
O=C(C[C@@H]1CC[C@@H]2[C@H](COC[C@H](O)CN2Cc2cc(F)ccc2F)O1)N1CCc2ccccc2C1	100	i	i	nt	i	i	i	i
C[C@@H]1CN([C@H](C)CO)C(=O)c2cccc(NC(=O)c3ccncc3)c2O[C@@H]1CN(C)Cc1ccc(C(=O)Nc2ccccc2N)cc1	90	i	i	i	103	i	i	33
Cc1ncsc1CCSc1nc2ccccc2c(=O)n1-c1ccccc1	nt	nt	nt	i	nt	nt	nt	nt
Cc1cccc(-c2ccc([C@H]3[C@H](CO)N4CCCCN(C(=O)c5cccnc5)C[C@@H]34)cc2)c1	115.7	i	i	nt	102.0	i	38.8	32.0
CCn1c(SCc2nc3ccccc3[nH]2)nc2sc(C)c(C)c2c1=O	nt	nt	nt	i	nt	nt	nt	nt
COc1ccc(S(=O)(=O)N(C)C[C@@H]2Oc3cc(-c4cccc(F)c4)ccc3S(=O)(=O)N([C@H](C)CO)C[C@H]2C)cc1	nt	i	i	i	nt	nt	nt	nt
COc1ccccc1CNC(=O)C[C@H]1C[C@H]2c3cc(NC(=O)CC4CC4)ccc3O[C@H]2[C@H](CO)O1	i	i	i	i	nt	nt	nt	nt
O=C(c1ccc(F)cc1)N1CCCCN2[C@H](CO)[C@H](c3ccc(/C=C/c4ccccc4)cc3)[C@H]2C1	i	i	i	nt	nt	nt	nt	nt
O=C1c2cccc3cccc(c23)C(=O)N1CCCSc1n[nH]c(-c2ccc(Cl)cc2)n1	nt	nt	nt	i	nt	nt	nt	nt
COc1ccccc1CNC(=O)C[C@H]1C[C@H]2c3cc(NC(=O)Nc4ccc(C(F)(F)F)cc4)ccc3O[C@H]2[C@@H](CO)O1	122.9	i	i	i	105.3	i	i	i
CC(C)(C)C1CCc2c(sc(NC(=S)NC(=O)c3cc4ccccc4o3)c2C(N)=O)C1 (stereo not given)	nt	nt	nt	i	nt	nt	nt	nt
COc1ccccc1-c1ccc2c(c1)[C@@H]1[C@@H](CCN1C(=O)C1CC1)[C@H](CO)N2	?	i	i	nt	106.7	?	i	i
C[C@H]1CN([C@@H](C)CO)S(=O)(=O)c2ccc(C#CC3CCCC3)cc2O[C@H]1CN(C)Cc1cccnc1	116.6	i	i	nt	102.7	i	i	104.3
Cc1ccccc1-c1ccc([C@H]2[C@@H](CO)N3CCCCN(S(=O)(=O)c4ccc(F)cc4)C[C@H]23)cc1	109	i	i	nt	98	?	i	105
C[C@@H]1CCCCO[C@H](CN(C)C(=O)Nc2ccc(C(F)(F)F)cc2)[C@@H](C)CN([C@H](C)CO)C(=O)c2cc(NC(=O)Nc3ccc(F)cc3)ccc2O1	?	i	i	i	nt	nt	nt	nt
O=C(c1cccc(F)c1)N1CCCCN2[C@H](C1)[C@@H](c1ccc(C#CC3(O)CCCC3)cc1)[C@@H]2CO	i	i	i	nt	nt	nt	nt	nt
CCCC(=O)N1CC2(C1)CN(Cc1ccncc1)[C@H](CO)c1[nH]c3cc(OC)ccc3c12	nt	i	i	nt	nt	nt	nt	nt
Cn1cnc(S(=O)(=O)N2CCCCN3[C@H](CO)[C@@H](c4ccc(-c5ccccc5)cc4)[C@H]3C2)c1	98	i	i	nt	i	i	i	i
CCCC#Cc1ccc2c(c1)O[C@H](CN(C)S(=O)(=O)c1cccc(OC)c1)[C@@H](C)CN([C@@H](C)CO)S2(=O)=O	nt	i	i	i	nt	nt	nt	nt
SMILES	T cruzi growth-1	GASC1 inh	Pf Dd2 growth	IDH1 mut inh	T cruzi growth-2	T cruzi growth-3	NIH3T3 tox	3T3 cytotox 2
C[C@H](CO)N1C[C@H](C)[C@H](CN(C)Cc2ccncc2)Oc2ccc(NC(=O)Nc3ccc4c(c3)OCO4)cc2C1=O	116.8	i	i	i	i	i	i	34.1
Cc1cc(OCC(=O)Nc2cc(-c3nc4ccccc4o3)ccc2C)ccc1Cl	nt	nt	nt	i	nt	nt	nt	nt
O=C(Nc1ccccc1)N1C[C@@H]2[C@H](c3ccccc31)[C@@H](CO)N2CC1CCCC1	i	i	i	nt	nt	nt	nt	nt
C[C@H](CO)N1C[C@H](C)[C@H](CN(C)Cc2ccc(C(F)(F)F)cc2)Oc2ccc(NC(=O)Cc3cn(C)c4ccccc34)cc2CC1=O	101	i	i	i	107	i	i	?
CCOc1ccc(C)cc1S(=O)(=O)NCC1CCCO1 (stereo not given)	nt	nt	nt	i	nt	nt	nt	nt
COC(=O)[C@H]1[C@H](CO)[C@H]2Cn3c(ccc(-c4ccccc4OC)c3=O)[C@H]2N1CC1CCCC1	+	i	nt	nt	i	i	i	28
CN(C)c1ccc2c(c1)[C@@H]1C[C@@H](CC(=O)NCc3cc(F)ccc3F)O[C@H](CO)[C@@H]1O2	i	i	i	i	nt	nt	nt	nt
COC(=O)c1c(NC(=S)NCc2ccccn2)sc2c1CCC2	nt	nt	nt	i	nt	nt	nt	nt
Cc1ccc(S(=O)(=O)Nc2cccc3c2O[C@@H](CN(C)Cc2ccc(C(F)(F)F)cc2)[C@@H](C)CN([C@H](C)CO)C3=O)cc1	102	i	i	i	109	i	i	87
Cc1ccc(S(=O)(=O)N2C[C@@H](O)COC[C@H]3O[C@@H](CC(=O)N[C@H]4CCN(Cc5ccccc5)C4)CC[C@@H]32)cc1	98.9	i	i	nt	106.0	i	i	i
C/C=C/c1ccc([C@@H]2[C@H](C#N)N(C(=O)Cc3ccccn3)[C@H]2CO)cc1	i	i	i	nt	nt	nt	nt	nt
